ChEMBL document CHEMBL1157680, “Isoxazole analogues bind the system xc- transporter: structure-activity relationship and pharmacophore model” (Bioorg Med Chem, 2010)
Calls of active or inactive are those of the source. No cut-off for these calls is given here.

Key:
[1] = target: T1, Cystine/glutamate transporter (Homo sapiens, UniProt Q9UPY5); experiment: Inhibition of amino acid transport system xc- in human SNB19 cells assessed as [3H]L-glutamate uptake by liquid scintillation counting; assay type: cell-based, SNB-19
T1 sequence (Q9UPY5 whole entry): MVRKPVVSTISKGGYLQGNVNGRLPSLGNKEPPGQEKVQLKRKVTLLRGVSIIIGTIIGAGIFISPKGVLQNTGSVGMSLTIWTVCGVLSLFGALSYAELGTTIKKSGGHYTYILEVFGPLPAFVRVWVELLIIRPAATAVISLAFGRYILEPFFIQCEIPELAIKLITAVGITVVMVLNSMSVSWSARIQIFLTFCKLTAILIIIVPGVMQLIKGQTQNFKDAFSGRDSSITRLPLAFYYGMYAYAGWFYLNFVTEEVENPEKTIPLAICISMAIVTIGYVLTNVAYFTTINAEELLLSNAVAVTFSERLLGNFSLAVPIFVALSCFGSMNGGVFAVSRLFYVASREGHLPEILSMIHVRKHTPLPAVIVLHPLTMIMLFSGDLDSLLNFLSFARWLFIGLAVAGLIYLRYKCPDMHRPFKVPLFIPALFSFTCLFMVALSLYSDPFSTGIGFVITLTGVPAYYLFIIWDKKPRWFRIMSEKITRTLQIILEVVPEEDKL

[2] = target: T1, Cystine/glutamate transporter; experiment: Competitive inhibition of [3H]L-glutamate uptake at amino acid transport system xc- in human SNB19 cells by liquid scintillation counting; assay type: cell-based, SNB-19
Procedure, shortened: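 SNB-19 glioma monolayers were assayed in Na+-free choline-HEPES Hank's buffer, pH 7.4, at 30 °C. L-[3H]-glutamate with L-Glu (10–500 μM final) and inhibitor were added simultaneously for 5 min. Radioactivity in NaOH lysates was counted by LSC. Ki came from a replot of Km,app values, or from IC50 inhibition curves using the Cheng-Prusoff equation.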

[3] = target: T2, Cystine/glutamate transporter (Homo sapiens) (UniProt Q9UPY5); experiment: Inhibition of amino acid transport system xc- in human SNB19 cells assessed as [3H]L-glutamate uptake at 500 uM by liquid scintillation counting; assay type: cell-based; set-up: scale not given: the % may be the effect or the level left; conditions: SNB-19
T2 sequence (whole entry): T1 sequence (Q9UPY5 whole entry)
Procedure, shortened: (§1)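 Confluent SNB-19 glioma monolayers were refed 2 h before assay, then preincubated 5 min at 30 °C in Na+-free HEPES-buffered Hank's (choline Cl, pH 7.4). Test agent was added together with L-[3H]-glutamate plus unlabeled L-Glu (10–500 μM final). After 5 min at 30 °C, ice-cold washes stopped uptake. Cells were lysed in 0.4 M NaOH and counted by LSC. Results are % of control uptake.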

[4] = target: T2, Cystine/glutamate transporter (Homo sapiens); experiment: Activity at amino acid transport system xc- in human SNB19 cells assessed as induction of L-glutamate efflux at 500 uM by fluorometric assay; assay type: cell-based; conditions: SNB-19
Procedure, shortened: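 Paired SNB-19 coverslips were rinsed 10 min in Na+-free HBHS, then placed in a stirred cuvette (2 ml HBHS, 30 °C). NADP+ (1 mM) was added at 0 s and glutamate dehydrogenase (33 U) at 60 s, then the test substrate. L-Glu efflux was followed in real time as NADPH fluorescence. Triton X-100 (0.5%) gave total cellular L-Glu. Efflux was quantified from a cell-free standard curve.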

[5] = target: T2, Cystine/glutamate transporter (Homo sapiens); experiment: Inhibition of amino acid transport system xc- in human SNB19 cells assessed as [3H]L-glutamate uptake at 250 uM by liquid scintillation counting; assay type: cell-based; set-up: scale not given: the % may be the effect or the level left; conditions: SNB-19; procedure, shortened: as §1
[6] = target: T2, Cystine/glutamate transporter (Homo sapiens); experiment: Inhibition of [3H]L-glutamate uptake at amino acid transport system xc- in human SNB19 cells at 500 uM by liquid scintillation counting; assay type: cell-based; conditions: SNB-19; procedure, shortened: as §1
[7] = target: T2, Cystine/glutamate transporter (Homo sapiens); conditions: SNB-19, 500 uM
[8] = tested on: LRM55; experiment: Inhibition of amino acid transport system xc- in rat LRM55 cells assessed as [3H]L-glutamate uptake at 500 uM by liquid scintillation counting; assay type: cell-based; set-up: scale not given: the % may be the effect or the level left

C/C(=N\Nc1ccc([N+](=O)[O-])cc1[N+](=O)[O-])c1c(C(=O)O)noc1CCc1ccc2ccccc2c1
IC50 [1]: 225 µM | Ki [2]: 113 µM | Activity [3]: 45% | Activity [4]: inactive

Cc1nn(-c2cccc([N+](=O)[O-])c2)c(=O)c2noc(C)c12
Activity [3]: 96%

C/C(=N\NS(=O)(=O)c1ccccc1)c1c(C(=O)O)noc1C
Activity [5]: 101%

Cc1nn(-c2cc(C(F)(F)F)cc(C(F)(F)F)c2)c(=O)c2noc(C)c12
inhibition [6]: 18% | Activity [3]: 82%

COc1ccc(-n2nc(C)c3c(C)onc3c2=O)cc1
Activity [3]: 92%

CCc1onc(C(=O)O)c1C[C@H](N)C(=O)O
Activity [5]: 92%

N[C@@H](Cc1c(C(=O)O)noc1CCc1ccccc1)C(=O)O
Activity [5]: 70%

C/C(=N\Nc1ccccc1)c1c(C(=O)O)noc1C
inhibition [6]: 44% | Activity [3]: 56%

Cc1onc(C(=O)O)c1CC(N)P(=O)(O)O (racemic)
Activity [5]: 107%

Cc1ccc(-n2nc(C)c3c(C)onc3c2=O)cc1
Activity [3]: 94%

Cc1nn(-c2ccccc2)c(=O)c2noc(C)c12
inhibition [6]: 26% | Activity [3]: 74%

CCOC(=O)c1noc(C)c1/C(C)=N/NS(=O)(=O)c1ccccc1
Activity [5]: 96%

C/C(=N\Nc1cc(C(F)(F)F)cc(C(F)(F)F)c1)c1c(C(=O)O)noc1C
IC50 [1]: 129 µM | Ki [2]: 64 µM | inhibition [6]: 86% | Activity [3]: 14% | Activity [4]: inactive

N[C@@H](Cc1c(C(=O)O)noc1CCc1cccc2ccccc12)C(=O)O
Ki [2]: 117 µM | Activity [5]: 47% | Activity [4]: inactive

Cc1nn(-c2ccc(C(F)(F)F)cc2)c(=O)c2noc(C)c12
Activity [3]: 99%

CCOC(=O)c1noc(C)c1/C(C)=N/NC(N)=O
Activity [5]: 103%

C/C(=N\NC(=O)Nc1ccccc1)c1c(C(=O)O)noc1C
Activity [5]: 76%

COCc1onc(C(=O)O)c1C[C@H](N)C(=O)O
Activity [5]: 98%

Cc1nn(-c2cc(Cl)cc(Cl)c2)c(=O)c2noc(C)c12
Activity [3]: 89%

C/C(=N\NC(N)=O)c1c(C(=O)O)noc1C
Activity [5]: 91%

Cc1onc(C(=O)O)c1C[C@H](N)C(=O)O
Activity [5]: 98%

N[C@@H](Cc1c(C(=O)O)noc1CCc1ccc2ccccc2c1)C(=O)O
Ki [2]: 52 µM | inhibition [7]: Active | Activity [5]: 37% | Activity [4]: inactive

C/C(=N\Nc1ccc([N+](=O)[O-])cc1[N+](=O)[O-])c1c(C(=O)O)noc1COCc1ccc2ccccc2c1
Activity [3]: 95%

Cc1nn(-c2ccc([N+](=O)[O-])cc2)c(=O)c2noc(C)c12
inhibition [6]: 15% | Activity [3]: 85%

C/C(=N\Nc1ccccc1[N+](=O)[O-])c1c(C(=O)O)noc1C
Activity [3]: 97%

Cc1nn(-c2ccc(F)cc2F)c(=O)c2noc(C)c12
Activity [3]: 95%

N[C@@H](Cc1c(C(=O)O)noc1COCc1ccccc1)C(=O)O (racemic)
Activity [5]: 70%

Cc1nn(-c2ccc(F)cc2)c(=O)c2noc(C)c12
Activity [3]: 86%

COC(C)c1onc(C(=O)O)c1C[C@H](N)C(=O)O (mixture of isomers)
Activity [5]: 115%

C/C(=N\Nc1ccc([N+](=O)[O-])cc1[N+](=O)[O-])c1c(C(=O)O)noc1C
IC50 [1]: 290 µM | Ki [2]: 147 µM | Activity [3]: 45% | Activity [5]: 73% | Activity [4]: inactive

C/C(=N\Nc1ccc([N+](=O)[O-])cc1)c1c(C(=O)O)noc1C
IC50 [1]: 127 µM | Ki [2]: 60 µM | inhibition [6]: 78% | Activity [3]: 22% | Activity [4]: inactive

Cc1onc(O)c1C[C@H](N)C(=O)O
Activity [8]: 95%

Cc1onc(C(=O)O)c1CC(N)C(=O)O (racemic)
Activity [5]: 101%
